Test results reported in article PMC11929782 (Scientific Reports, 2025).
Ends that are not written are not given here.

How the values were obtained:
THP-1 cells = experiment: Cytotoxicity, CCK-8 assay; type: cell-based, human; settings: THP-1, normal and IL17RA-deficient cells, varying concentrations, 24 h
Outline: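 THP-1 cells were cultured in RPMI1640 (0.05 mM β-mercaptoethanol, 10% FBS). They were made into M1 macrophages with 100 ng/ml PMA for 120 h, then 1 µg/ml LPS plus 20 ng/ml IFNγ for 24 h. IL17RA was knocked down by siRNA, with cells harvested at 48 h. Normal and knockdown cells (1 × 10⁴ cells/ml) received test compound at varied concentrations for 24 h. CCK-8 for 4 h; A450. Mean ± SEM, ≥3 independent experiments.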

HaCaT cells = experiment: Cytotoxicity, CCK-8 assay; type: cell-based, human; settings: normal and IL17RA-deficient cells, varying concentrations, 24 h
Outline: (§1)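 HaCaT and NIH3T3 cells were grown in DMEM with 10% FBS at 37 °C and 5% CO2. IL17RA was knocked down with siRNA and Lipofectamine 2000, and cells were harvested 48 h post-transfection. Normal and knockdown cells were seeded at 1 × 10⁴ cells/ml and exposed to a range of test compound concentrations for 24 h. CCK-8 was added for 4 h and absorbance read at 450 nm. Mean ± SEM, ≥3 independent experiments.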

IL17A = IL17A (Homo sapiens, UniProt Q16552); experiment: ELISA binding assay, IL17A; settings: read at 450 nm
NIH3T3 cells = experiment: Cytotoxicity, CCK-8 assay; type: cell-based, murine; settings: NIH3T3, normal and IL17RA-deficient cells, varying concentrations, 24 h
Outline: as §1

IL17RC = target: T1, IL17RC (Homo sapiens, UniProt Q8NAC3); experiment: ELISA binding assay, IL17RC; settings: read at 450 nm
T1 sequence (Q8NAC3 21-791): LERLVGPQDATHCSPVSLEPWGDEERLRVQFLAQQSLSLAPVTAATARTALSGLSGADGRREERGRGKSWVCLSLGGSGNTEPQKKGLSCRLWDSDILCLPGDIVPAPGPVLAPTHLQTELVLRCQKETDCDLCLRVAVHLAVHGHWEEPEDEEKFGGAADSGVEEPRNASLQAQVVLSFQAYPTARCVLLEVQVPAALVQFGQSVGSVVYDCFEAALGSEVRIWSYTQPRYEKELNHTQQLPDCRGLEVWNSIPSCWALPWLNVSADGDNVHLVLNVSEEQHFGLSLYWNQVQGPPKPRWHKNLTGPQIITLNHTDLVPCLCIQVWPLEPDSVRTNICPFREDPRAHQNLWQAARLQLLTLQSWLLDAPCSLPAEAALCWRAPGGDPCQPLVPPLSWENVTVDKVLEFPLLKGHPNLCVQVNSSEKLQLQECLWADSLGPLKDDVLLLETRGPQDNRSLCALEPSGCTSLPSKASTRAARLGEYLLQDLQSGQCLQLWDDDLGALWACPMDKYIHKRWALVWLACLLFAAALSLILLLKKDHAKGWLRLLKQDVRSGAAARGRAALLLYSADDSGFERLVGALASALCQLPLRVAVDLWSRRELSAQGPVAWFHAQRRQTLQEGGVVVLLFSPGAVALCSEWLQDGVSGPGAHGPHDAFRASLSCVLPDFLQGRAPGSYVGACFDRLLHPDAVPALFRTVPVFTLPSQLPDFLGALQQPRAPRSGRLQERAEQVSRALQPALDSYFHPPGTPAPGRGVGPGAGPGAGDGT

RAW264.7 cells = experiment: Cytotoxicity, CCK-8 assay; type: cell-based, murine; settings: RAW264.7, normal and IL17RA-deficient cells, varying concentrations, 24 h
Outline: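 RAW264.7 cells were cultured in RPMI1640 (0.05 mM β-mercaptoethanol, 10% FBS) and polarized to M1 with 1 µg/ml LPS plus 20 ng/ml IFNγ for 24 h. IL17RA was knocked down by siRNA transfection, with cells harvested at 48 h. Normal and knockdown cells (1 × 10⁴ cells/ml) were treated 24 h with varied test compound concentrations. CCK-8 was added for 4 h, then absorbance read at 450 nm. Mean ± SEM, ≥3 independent experiments.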

IL17F = target: T2, IL17F (Homo sapiens, UniProt Q96PD4); experiment: ELISA binding assay, IL17F; settings: read at 450 nm
T2 sequence (Q96PD4 31-163): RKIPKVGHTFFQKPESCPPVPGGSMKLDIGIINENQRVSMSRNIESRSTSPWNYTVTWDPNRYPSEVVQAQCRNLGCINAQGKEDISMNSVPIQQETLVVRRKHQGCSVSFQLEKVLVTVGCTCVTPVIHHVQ

[1] = patients, long-term studies; cited from earlier work
Human IL17RA protein [2] = target: T3, Human IL17RA protein (human, UniProt Q96F46 33-320); experiment: MST
Human IL17RA protein [3] = target: T3, Human IL17RA protein; experiment: SPR

IL17A, sequence (Q16552 24-155, species assumed): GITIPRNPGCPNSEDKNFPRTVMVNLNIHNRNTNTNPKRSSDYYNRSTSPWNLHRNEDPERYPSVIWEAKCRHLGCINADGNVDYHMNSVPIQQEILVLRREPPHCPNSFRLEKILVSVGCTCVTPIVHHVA

With ASPVIYHL-NH2 [AL-8(0)] the “Cytotoxicity (cell viability, CCK-8)” value (THP-1 cells) was “not directly cytotoxic”, the “Cytotoxicity (cell viability, CCK-8)” value (HaCaT cells) was “not directly cytotoxic” and the “EC50 for binding to IL17A” value (IL17A) was “no measurable”. The “Cytotoxicity (cell viability, CCK-8)” value (NIH3T3 cells) was “not directly cytotoxic”, the “EC50 for binding to IL17RC” value (IL17RC) was “no measurable” and the “Cytotoxicity (cell viability, CCK-8)” value (RAW264.7 cells) was “not directly cytotoxic”. For the same molecule, the “EC50 for binding to IL17F” value (IL17F) was “no measurable”.

In the case of Ixekizumab, the Immunogenicity [1] is given as “variable immunogenicity”.

In the case of Secukinumab, the ADA incidence rate [1] is listed as < 1%.

ASPVIYHL-NH2 [AL-8(0)] gave a Kd (Human IL17RA protein [2]) of 89 nM and a Kd (Human IL17RA protein [3]) of 83 nM.
